From the RNAGym collection of RNA variant scans (doi:10.1126/science.aae0568) come the findings set out here.

B1: tRNA (parent)
chain: GUUCCGUUGGCGUAAUGGUAACGCGUCUCCCUCCUAAGGAGAAGACUGCGGGUUCGAGUCCCGUACGGAACG

This sample holds only a part of the variants without activity. A value given as a limit tells only on which side of the number the result lay.

In the data set the parent is B1. Description: yeast fitness relative to wild type (ratio to wild type); higher = fitter; tRNA-Arg(CCU), competitive growth, 37 C, YPD. The method in brief: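 Start and end populations of a pooled competition were compared by 100-nucleotide paired-end sequencing of gene amplicons. The Saccharomyces cerevisiae strains carried tRNA-Arg(CCU) gene variants at the native genomic locus, synthesised with a 3% per-site mutation rate at 69 sites, and competed in YPD at 37°C for 24 hours in six parallel replicates. Darwinian fitness relative to wild type was based on the change in genotype frequencies. Genotypes required ≥ 100 starting reads, and estimates < 0.5 were set to 0.5.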
On to GUUCCGUUGGCAUAAUGGUAACGCGUCUCCCUCCUAAGGAGAUGCCUGCGGGUUCGAGUCCCGUACCGAACG, for which the yeast fitness was 0.542. For GUUCCGUUGGCAUAAUGGUAACGCGUCUCCCUCCUAAGGAGAAGACUGUGGGUUCGAGUCCCGUACGGAACG, the yeast fitness was determined as 0.93.

Regarding GUUCCGUUGGCAUAAUGCUAACGCGUCUCCCUCCUAAGGAGUAGACUGCGGGUUCGAGUCCCGUACGGAGCG, the yeast fitness came out at 0.598. For GUUCCGUUGGCAUAAUGGUAACGCGUCUCCCUCCUAAGGAGAAGACUGCGGGUUCGCGUCCCGUAGGGAACG the value was not above 0.5; for GUUCCGUUGGCAUAAUGGUAUCGCGUCUCCCUCCUAAGGAGAAGACUGCGGGUUCGAGUCCCGUACGGAACG, 0.729; for GUUCCGUUGGCAUAAUGGUAACGCGUCUCGCUCCUAAGGAGAAGACUGCGGGUUCGAGUCCCGUACGGAACG, 0.689.

For GUUCCGUUGGCAUAAUGGUAACGUGUAUCCCUCCUAAGGAGAAGACUGCGGGUUCGAGUCCCGUACGGAUCG, the yeast fitness was not above 0.5. Then GUUCCGUUGGCAUAAUGGUAACGAGUCUCCCUCCUUAGGAGAAGACUGCGCGUUUGAGUCCCGUACGGCUCG, with 0.532; and GUUCCGUUGGCAUAAUGGUAACGCGUAUUCCUCCUAAGGAGAAGACUGCGGGUUCGAGUCCCGUACGGAACG, with 0.981. For GUUCCGUUGGCAUAAUGGUAAAGCGUCUCCCUCCUGGGGAGAAGACUGCGGGUUCGAGUCCCGUACGGAACG the value was not above 0.5. Then GUUCCGUUGGCAUAAUGGUACCGCGUCUCCCUCCUAAGGAGAAGACUGCGGGUUCGAGUCCCGUACGGAUCG, with 0.563; and GUUCCGUUGGCAUAAUGGUAACGCGUCUCCCUCCUAAGGAGAUGACUGCGGGUUCGACUCCCGUACGGAACG, with 0.632; and GUUCCGUUGGCAUAAUGGUAACGCGUCUCCCUCCUUAGGAGAAGACUGCGGGUCCGAGUCCCGUACGGAACG, with 0.54. On to GUUCCGUUGGCAUAAUGGUAACGCGUCUCCCUCGUAGAGAGAAGACUGCAGGUUCGAGUCCCGUACGGAACG, for which the yeast fitness was not above 0.5.

Consider GUUCCGUUGGCAUAAUGGUAACGAGUCUCCCUCCUUAGGAGAAGACUGCGGGUUCGAGUCUCGUACGGAACG, for which the yeast fitness came to 0.618.

As for GUUCCGUUGGCAUAAUGGUACCGCGUCUCCCUCCUAAGGAGAAGACUGCGGGUUCGAGACCCGUACAGAACG, the yeast fitness is not above 0.5.

For the variant GUUCCGUUGGCAUAAUGGUAAAGCGUCUCCCUCCUGGGGAGAAGACUGCGGGUUCGUGUCCCGUACGGAACG, the yeast fitness was not above 0.5.

As to GUUCCGUUGGCAUAAUGGUAAGGCGUCUGUCUCCUUAGGAGAAGACCGCGGGUUCGAGUCCCGUACGGAACG, the yeast fitness was determined as 0.571. For GUUCCGUUGGCAUAAUGGUAAAGCGUCUUCCUCCUAAGGAGAAGACUGCGGGUUCGAGUCCCGUACGGUACG the value was not above 0.5; for GUUCCGUUGGCAUAAUGGUAACGCGUUUCCCUCCUAAGGAGUAGACUGCGGGUUCGAGUCCUGUACGGAACG, not above 0.5; for GUUCCGUUGGCAUAAUGGUAACGCGUUUCGCUCCUAAGGAGAAGACUGCGGGUUCGAGUCCCGUACGUAACG, not above 0.5. Then GUUCCGUUGGCAUAAUGGUAGCGCGUCUCCCUCCUAAGGAGAAGAAUGCGGGUUCGAGUCCCGUACGGAACG, with 0.936; and GUUCCGUUGGCAUAAUGGUAACGCGUCUCCCUCCUAAGGAGAAGACUGCGGGUUCGAGUACCGUACGGAGCG, with not above 0.5.

Consider GUUCCGUUGGCAUAAUGGUAACGAGUCUCCCUCCUUAGGAGAAGACUGCGGGUUCGAGUCCCGUUCGGAACG, for which the yeast fitness was not above 0.5. Then GUUCCGUUGGCAUAAUGCUAACGCGUCUUCCUCCUAAGGAGAAGACUGCGGGUUCGCGUCCCGUCCGGAACG, with not above 0.5. For GUUCCGUUGGCAUAAUGGUAACACGUCGCCCUCCUAAGGAGAAGACUGUGGGUUCCAGUCCCGUUCGGAACG the value was 0.526.

With GUUCCGUUGGCAUAAUAGUAACGCGGCUCCCUACUAUGGAGAAGUCUGCGGGUUCGAGUCCCGUACGGAACG, the yeast fitness was not above 0.5. In the case of GUUCCGUUGGCAUAAUGGUAACGCGUUUCCCUCCUAAGGAGAAGACUGUGGGUUCGAGUCCCGUACGGAACG, the yeast fitness was found to be 0.611. For GUUCCGUUGGCAUAAUGGUAACGCGUCUCCCUCCUAAGGAGAAGACUGCGGGUUCGAGUUCCGUACGGAACG the value was 0.777. Consider GUUCCGUUGGCAUAAUGGUAACGCGUCUCCCUCCUAAGGAGAAGACUGCGGGUUCGAGUACCGUACGGAACG, for which the yeast fitness was 0.579. On to GUUCCGUUGGCAUAAUGGUAACGAGUCUCCCUCCUUAGGAGAAGACUGCGGGUUCGAGUCCCGUACGGCACG, for which the yeast fitness came out at 0.599. Consider GUUCCGUUGGCAUAAUGGUAACGCGUCUCCCUUCUAAGGAGAAGACUGCGGGUUCGAGUCCCGUACGGAACG, for which the yeast fitness came to 0.839.

In the case of GUUCCGUUGGCAUAAUGGUAACGCGUAUCGCUCCUAAGGAGAAGACUGCGGGUUCGAGUCCCGUACGGAACG, the yeast fitness amounted to 0.626. For GUUCCGUUGGCAUAAUGGUAACGCGUCUCCCUGCUCAGGAGAAAACUGCGGGUUCGAGUCCCGUACGGAACG the value was not above 0.5; for GUUCCGUUGGCAUAAUGGUAACACGUGUCGCUCCUAAGGAGAAGACUGCGGGUUCGAGUCCCGUACGGAACG, not above 0.5. For GUUCCGUUGGCAUAAUGGUAACGCGUCUCCCUCCUAAGGAGAAGACUGCGGGUUCGAGUCCUGUACGGAUCG, the yeast fitness is 0.695.

GUUCCGUUGGCAUAAUGGUAACGUGUCUCCCUCCUAAGGAGAAGACUGCGGGUUCGAGUCACGUACAGAACG: the yeast fitness was not above 0.5. For GUUCCGUUGGCAUAAUGGUAACGCGUCUCCCUCCUAAGGAGAAGAUUGCGAGUUCGAGUCCCGUAUGGAACG the value was 0.615. Then GUUCCGUUGGCAUAAUGGUAACGGGUCUCCCUCCUAAGGAGAAGACAGGGGGUUCGAGUCCCGUACGGCACG, with not above 0.5; and GUUCCGUUGGCAUAAUGGUUACGCGUCUCCCACCUAAGGAGAAGACUGGGGGUUCGAGUCCCAUUCGGAACG, with 0.535; and GUUCCGUUGGCAUAAUGGUAACGCGUCUCGCUCCUAAGGAGAAGAGUGCGGGUUCGAGUCCCGUACGGAACG, with not above 0.5. Then GUUCCGUUGGCAUAAUGGUGACGUGUAUCCCUCCUAAGGAGAAGACUGCGGGUUCGAGUCCCGUACGGAUCG, with not above 0.5. With GUUCCGUUGGCAUAAUGGUAACGCGUUUCCCUCCUAAGGAGAAGACUGCGGGUUCGAGUCCCGUACAGAACG, the yeast fitness is 0.571.

Take GUUCCGUUGGCAUAAUGGUAACGCGUCUGCCUCCGAAGGAGAAGACUGCGGGUUCGAGUCUCGUACGGAACG: the yeast fitness is not above 0.5. Then GUUCCGUUGGCAUAAUGGUAACGCGUCUCCCUUCUAAGGAGAAGACUGCGGGUUCGAGUCCCAUACGGAACG, with not above 0.5; and GUUCCGUUGGCAUAAUGGUAACGCGUCUACCUCCUAAGGAGUAGUCUGCGGGUUCGAGUCGCGUACGGAACG, with not above 0.5.

For the variant GUUCCGUUGGCAUAAUGGUAACGCGUGUCCCUCUUAAGGAGACGACUGCGGGUUCGUAUCCGGUACGGAACG, the yeast fitness is not above 0.5. For GUUCCGUUGGCAUAAUGGUAACGCGUGUCCCUCCUUAGGAGAAGACUGCGGGUUCGAGUCCCGUUCGGAACG the value was not above 0.5; for GUUCCGUUGGCAUAAUGGUAACGCGUCUCCCUCCUGAGGAGAAGACGGCGGGUUCGAGUCCCAUUCGGAACG, not above 0.5. Then GUUCCGUUGGCAUAAUGGUAACGCGUCUCCCUCCUAAGGAGAAGACUGCGGGUUCGAGUCGCGUACGGAACG, with 0.605. With GUUCCGUUGGCAUAAUGGUAACGCGUAUCCCUCCUAAGGAGAAGACUGCGGGUUCGAGUCCCGUACCGAACG, the yeast fitness was 0.548.

GUUCCGUUGGCAUAAUGGUUACGCGUCUCCCUCCUAAGGAGAAGACUGCGGGUUCGAGUCCUGUGCGGAACG: the yeast fitness was not above 0.5. Turning to GUUCCGUUGGCAUAAUGGUAACGCGUAUUCCUCCUGAGGAGAAGACUGCGGGUUCGAGUCCCGUACGGAACG, the yeast fitness is not above 0.5.

Take GUUCCGUUGGCAUAAUGGUAACGCGUCUCCCUCCUAAGGAGAAGACUGCGGGUUCGGGUCCCGUACGGCACG: the yeast fitness is not above 0.5. For GUUCCGUUGGCAUAAUGGUAACGCGUCUCCCUCCUCCGGAGAAGACUGCGGGGUCGAGUCCCGUACGGACCG the value was not above 0.5. For GUUCCGUUGGCAUAAUGGUAACGCGUCUCGCUCCUAAGGAGAAGACUGCGGGUUCGAGUCCCGUUCGGAACG the value was not above 0.5; for GUUCCGUUGGCAUAAUGGUAACGCGUCUCCCUCCUAAGGAGAAGAAAGCGGGUUCGAGUCCCGUACGGAACG, 0.75. Consider GUUCCGUUGGCAUAAUGGUAACGCGUCUCCCUCCUAAGGAGAAGAGUGCGGGUUCGAGUCCCGUACGGAACG, for which the yeast fitness was 1. For GUUCCGUUGGCAUAAUGGUAACGCGUCUCCCUCCUAAGGAGAAGACUGUGGGUUCGAGUCCCGUCCGGAACG the value was 0.676; for GUUCCGUUGGCAUAAUGGUAACGCGUCUCCCUCCUAAGGAGAAGCCUGGGGGUUCGAGUCCCGUACGGAACG, 0.619. In the case of GUUCCGUUGGCAUAAUGGUAACGCGUCUCCCUCCUAAGGAGAGGACUGCGGGUUCGAGUCCCGUACGGUACG, the yeast fitness was 0.803.

Regarding GUUCCGUUGGCAUAAUGGUAACGAGACUCCAUCCUAAGGAGAAGACUGCGGGUUCGAGUCCCGUACAGAACG, the yeast fitness was not above 0.5. For the variant GUUCCGUUGGCAUAAUGGUAACGGGUCUCCCUCCUAAGGAGAAGACUGCGGGUUCGAGUCCCGUACGAAACG, the yeast fitness was not above 0.5.

For the variant GUUCCGUUGGCAUAAUGGUAACGGGUCUCCCUCCUAAGGCGGCGAUUGCGGGUUCGAGUCCCGUACGCUACG, the yeast fitness is not above 0.5. As to GUUCCGUUGGCAUAAUGGUAACGCGUCUCCCUCCUAAGGAGAUGCCUGUGGGUUCGAGUCCCGUACCGAACG, the yeast fitness is not above 0.5.

As to GUUCCGUUGGCAUAAUGACAACGCGUCUCCCUCCUAAGGAGAAGACUGCGGGUUUGCCUCCCAUACGGAACG, the yeast fitness was not above 0.5.

GUUCCGUUGGCAUAAUGGUAACGCGUCUCCCUCCUAAGGUGAAGACUGCGGCUUCGAGUGCCGUACGGAACG: the yeast fitness was not above 0.5. For GUUCCGUUGGCAUAAUGGUAACGAGUCUCCCUCCUAAGGAGAAGGCUGCAGGUUCGAGUCCCGUACGGAACG the value was not above 0.5. Then GUUCCGUUGGCAUAAUGGUAACGCGUCUCCCUCCUAAGGAGAAGACUGCGGGUUUGAGUCCCGUACGGAACG, with 0.908. Then GUUCCGUUGGCAUAAUGGUAACGCGUCUCCCUUCUCAGGAGAAGACUGCGGGUUCGAGUCCUGUACGGAACG, with 0.553; and GUUCCGUUGGCAUAAUGGUAGCGCGUCUCCCUCCUAAGGAGAAGACUACGGGUUCGAGUCCCGUUCGGAACG, with 0.534. Consider GUUCCGUUGGCAUAAUGGUAACGCGUCUCCCUCCUAAGGAGAAGACUGCGGGUUCGUGUCCCGUACGGAACG, for which the yeast fitness was 0.668.

For the variant GUUCCGUUGGCAUAAUGGUAACGCGUCUCCCUCCUAAGGAGAAGACUGCGGGUUCGGGUCCCGUACGGAACG, the yeast fitness was determined as 0.909. In the case of GUUCCGUUGGCAUAAUGGUGACGCGUCUCCCUCCUAAGGAGAAGACUGCGGGUUCGAGUCCCAUACGGAACG, the yeast fitness is not above 0.5.

Turning to GUUCCGUUGGCAUAAUGGUAACGCGUCUCUCUCCUAAGGAGAAGCCUGCGGGUUCGAGUGCCGUACGGAACG, the yeast fitness was not above 0.5.
